# Activity calls are given as the source filed them. No cut-off for these calls is given here.
# Assays:
# [1] = target: P-gp (ABCB1) ATPase activity (Homo sapiens, UniProt P08183); assay: Inhibition of P-gp (unknown origin) assessed as reduction in ATPase activity at 2.08 to 6.25 uM incubated over 20 mins by inorganic phosphate release assay
# Summary of the method: (§1)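 P-gp ATPase assay run in the same way as the ABCC10 assay. Membrane protein (5−10 μg) was preincubated 5 min at 37 °C with test agent, buffer (Tris-HCl pH 7.5, KCl, azide, EGTA, ouabain, DTT) and MgCl2. The reaction was started with 5 mM ATP, run 20 min at 37 °C and quenched with SDS. Pi was measured colorimetrically.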
# [2] = target: T1, ATP-binding cassette sub-family C member 10 (Homo sapiens) (UniProt Q5T3U5); assay: Inhibition of ABCC10 (unknown origin) assessed as reduction in BeFx-sensitive ATPase activity at 2.08 to 50 uM incubated over 20 mins by inorganic phosphate release assay
# T1 sequence (whole entry): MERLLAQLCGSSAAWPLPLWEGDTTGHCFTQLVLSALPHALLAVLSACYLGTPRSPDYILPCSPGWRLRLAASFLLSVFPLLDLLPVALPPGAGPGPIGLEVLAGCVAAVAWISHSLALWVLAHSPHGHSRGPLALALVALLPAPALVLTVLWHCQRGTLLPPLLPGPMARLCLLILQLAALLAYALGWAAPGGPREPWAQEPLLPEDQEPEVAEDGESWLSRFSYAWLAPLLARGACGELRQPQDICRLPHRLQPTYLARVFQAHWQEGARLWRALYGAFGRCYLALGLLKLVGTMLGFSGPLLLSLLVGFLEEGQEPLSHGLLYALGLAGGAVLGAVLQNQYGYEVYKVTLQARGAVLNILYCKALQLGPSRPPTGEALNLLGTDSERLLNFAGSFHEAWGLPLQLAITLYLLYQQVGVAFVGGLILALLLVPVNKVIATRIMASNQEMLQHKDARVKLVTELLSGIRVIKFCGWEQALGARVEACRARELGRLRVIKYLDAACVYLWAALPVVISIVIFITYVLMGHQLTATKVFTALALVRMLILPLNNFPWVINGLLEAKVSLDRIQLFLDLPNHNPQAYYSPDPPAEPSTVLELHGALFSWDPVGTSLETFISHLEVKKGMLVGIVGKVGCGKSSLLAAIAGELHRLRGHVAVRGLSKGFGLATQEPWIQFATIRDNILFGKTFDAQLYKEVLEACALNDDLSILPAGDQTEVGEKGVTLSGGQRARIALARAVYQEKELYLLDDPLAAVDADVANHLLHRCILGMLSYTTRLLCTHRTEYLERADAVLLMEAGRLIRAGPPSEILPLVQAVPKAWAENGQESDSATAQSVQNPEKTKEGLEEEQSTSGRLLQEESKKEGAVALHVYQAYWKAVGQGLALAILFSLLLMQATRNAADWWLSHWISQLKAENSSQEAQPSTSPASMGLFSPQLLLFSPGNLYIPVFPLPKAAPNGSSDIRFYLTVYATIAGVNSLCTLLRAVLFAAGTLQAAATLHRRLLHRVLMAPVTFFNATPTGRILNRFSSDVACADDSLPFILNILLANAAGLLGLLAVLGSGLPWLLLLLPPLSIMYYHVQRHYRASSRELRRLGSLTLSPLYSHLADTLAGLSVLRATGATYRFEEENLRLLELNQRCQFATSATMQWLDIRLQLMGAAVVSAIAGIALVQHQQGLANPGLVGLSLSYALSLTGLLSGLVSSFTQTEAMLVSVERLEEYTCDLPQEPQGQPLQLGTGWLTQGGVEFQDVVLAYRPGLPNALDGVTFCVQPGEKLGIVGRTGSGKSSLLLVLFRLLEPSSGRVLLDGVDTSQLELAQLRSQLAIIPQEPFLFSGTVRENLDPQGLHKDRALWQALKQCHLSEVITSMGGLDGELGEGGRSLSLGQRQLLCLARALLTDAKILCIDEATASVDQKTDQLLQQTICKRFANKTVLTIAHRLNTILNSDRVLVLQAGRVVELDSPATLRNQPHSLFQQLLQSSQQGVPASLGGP
# Summary of the method: (§2)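 Membranes holding ABCC10 (5−10 μg protein) were preincubated for 5 min at 37 °C with test agent in 2× assay buffer (Tris-HCl pH 7.5, KCl, sodium azide, EGTA, ouabain, DTT) plus MgCl2. The reaction was started with 5 mM ATP and run 20 min at 37 °C, then stopped with 5% SDS. Released Pi was read colorimetrically (Lanzetta), and ABCC10 activity was taken as the BeFx-sensitive fraction.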
# [3] = target: T1, ATP-binding cassette sub-family C member 10 (Homo sapiens); assay: Inhibition of ABCC10 (unknown origin) assessed as reduction in BeFx-sensitive ATPase activity incubated over 20 mins by inorganic phosphate release assay; summary of the method: as §2
# [4] = target: ATP-dependent translocase ABCB1 (Homo sapiens, UniProt P08183); assay: Inhibition of P-gp (unknown origin) assessed as reduction in ATPase activity at 2.08 to 50 uM incubated over 20 mins by inorganic phosphate release assay; summary of the method: as §1
# Sequence of ATP-dependent translocase ABCB1 (P08183 whole entry): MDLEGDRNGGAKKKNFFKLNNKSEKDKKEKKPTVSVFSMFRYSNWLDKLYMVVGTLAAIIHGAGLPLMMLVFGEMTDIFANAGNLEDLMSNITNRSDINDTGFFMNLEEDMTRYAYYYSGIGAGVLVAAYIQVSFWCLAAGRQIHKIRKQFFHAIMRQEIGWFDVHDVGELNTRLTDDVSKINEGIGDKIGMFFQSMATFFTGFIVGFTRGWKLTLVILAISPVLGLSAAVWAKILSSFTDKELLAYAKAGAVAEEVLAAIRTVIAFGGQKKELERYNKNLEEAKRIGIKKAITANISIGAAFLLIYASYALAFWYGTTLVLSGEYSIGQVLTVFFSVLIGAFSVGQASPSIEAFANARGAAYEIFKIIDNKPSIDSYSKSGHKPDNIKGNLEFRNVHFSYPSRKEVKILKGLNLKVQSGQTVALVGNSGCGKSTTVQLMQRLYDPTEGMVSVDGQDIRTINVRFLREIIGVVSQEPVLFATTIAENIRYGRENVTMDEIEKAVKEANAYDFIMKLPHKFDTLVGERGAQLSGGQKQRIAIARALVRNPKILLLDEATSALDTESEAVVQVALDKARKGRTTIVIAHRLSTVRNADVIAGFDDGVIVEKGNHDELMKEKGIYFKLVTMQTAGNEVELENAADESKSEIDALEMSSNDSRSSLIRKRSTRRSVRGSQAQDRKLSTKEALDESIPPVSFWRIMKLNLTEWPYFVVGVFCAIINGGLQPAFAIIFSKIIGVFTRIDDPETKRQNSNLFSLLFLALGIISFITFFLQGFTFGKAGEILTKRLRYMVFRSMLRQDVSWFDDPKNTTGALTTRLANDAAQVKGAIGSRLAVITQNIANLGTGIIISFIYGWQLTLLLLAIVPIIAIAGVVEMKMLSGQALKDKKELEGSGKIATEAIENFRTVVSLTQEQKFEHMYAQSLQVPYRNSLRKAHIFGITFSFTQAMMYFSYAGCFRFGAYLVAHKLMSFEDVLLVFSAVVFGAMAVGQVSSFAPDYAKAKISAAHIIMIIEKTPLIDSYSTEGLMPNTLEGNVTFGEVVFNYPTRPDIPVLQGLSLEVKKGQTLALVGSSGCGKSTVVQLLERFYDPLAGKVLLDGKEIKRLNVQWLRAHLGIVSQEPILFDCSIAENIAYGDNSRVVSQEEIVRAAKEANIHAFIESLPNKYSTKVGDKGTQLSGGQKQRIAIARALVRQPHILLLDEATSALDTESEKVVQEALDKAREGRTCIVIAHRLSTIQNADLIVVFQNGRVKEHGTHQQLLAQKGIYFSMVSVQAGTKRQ
# [5] = target: T1, ATP-binding cassette sub-family C member 10 (Homo sapiens); assay: Inhibition of ABCC10 (unknown origin) assessed as reduction in BeFx-sensitive ATPase activity at 12.5 uM incubated over 20 mins by inorganic phosphate release assay; summary of the method: as §2
# [6] = target: T1, ATP-binding cassette sub-family C member 10 (Homo sapiens); assay: Inhibition of ABCC10 (unknown origin) expressed in HEK293 cells assessed as reversal of paclitaxel resistance at 12.5 uM after 72 hrs by MTS/PMS assay; format: cell-based
# Summary of the method: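 Cells used were HEK293-pcDNA3 vector control and the ABCC10 (MRP7) transfectants C17 and C18, seeded in triplicate at 5000 cells/well in DMEM with 10% FBS. Next day, paclitaxel was added at various concentrations, with or without modulator at 12.5 μM. Survival was read after 72 h of drug exposure by MTS/PMS colorimetric assay.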
# [7] = target: T1, ATP-binding cassette sub-family C member 10 (Homo sapiens); assay: Inhibition of ABCC10 (unknown origin) assessed as reduction in BeFx-sensitive ATPase activity at 50 uM incubated over 20 mins by inorganic phosphate release assay; summary of the method: as §2
# Sequence of P-gp (ABCB1) ATPase activity (P08183 whole entry): as above
SMILES,inhibition [2],inhibition (INH) [4],inhibition [6] [%],also measured
COc1ccc2cc1Oc1ccc(cc1)C[C@H]1c3c(cc4c(c3Oc3cc5c(cc3OC)CCN(C)[C@@H]5C2)OCO4)CCN1C,–,–,–,inhibition [3]: 20%
COC(=O)C1=C2Nc3ccccc3[C@@]23CCN2C[C@@H](C(C)=O)[C@@H]1C[C@H]23 [ALSTOLUCINE B],–,Not Active,50,inhibition [5]: 40%
COC(=O)C1=C2Nc3ccccc3[C@@]23CCN2C[C@H](C(C)=O)[C@@H]1C[C@H]23 [ALSTOLUCINE F],–,Not Active,50,inhibition [7]: 40%

# More lines, main results first:
inhibition [2],SMILES,inhibition (INH) [4],inhibition [6] [%],also measured
inactive,COC(=O)C1=C2Nc3ccccc3[C@@]23CCN2C[C@H]([C@@H](C)O)[C@@H]1C[C@H]23,–,–,inhibition at 20 min [1]: 35%
inactive,CCOC(=O)O[C@H](C)[C@H]1CN2CC[C@]34C(=C(C(=O)OC)[C@H]1C[C@H]23)Nc1ccccc14 [ALSTOLUCINE A],Not Active,–,–
